In BindingDB's records for doi:10.1016/j.bmc.2010.05.001 (St. Jude Children'S Research Hospital, 2011) one finds IC50 data, which are given here for two molecules.

Assay [1] addresses T1, Zinc finger protein GLI1 (Homo sapiens, UniProt P08151).
T1 sequence (P08151 whole entry): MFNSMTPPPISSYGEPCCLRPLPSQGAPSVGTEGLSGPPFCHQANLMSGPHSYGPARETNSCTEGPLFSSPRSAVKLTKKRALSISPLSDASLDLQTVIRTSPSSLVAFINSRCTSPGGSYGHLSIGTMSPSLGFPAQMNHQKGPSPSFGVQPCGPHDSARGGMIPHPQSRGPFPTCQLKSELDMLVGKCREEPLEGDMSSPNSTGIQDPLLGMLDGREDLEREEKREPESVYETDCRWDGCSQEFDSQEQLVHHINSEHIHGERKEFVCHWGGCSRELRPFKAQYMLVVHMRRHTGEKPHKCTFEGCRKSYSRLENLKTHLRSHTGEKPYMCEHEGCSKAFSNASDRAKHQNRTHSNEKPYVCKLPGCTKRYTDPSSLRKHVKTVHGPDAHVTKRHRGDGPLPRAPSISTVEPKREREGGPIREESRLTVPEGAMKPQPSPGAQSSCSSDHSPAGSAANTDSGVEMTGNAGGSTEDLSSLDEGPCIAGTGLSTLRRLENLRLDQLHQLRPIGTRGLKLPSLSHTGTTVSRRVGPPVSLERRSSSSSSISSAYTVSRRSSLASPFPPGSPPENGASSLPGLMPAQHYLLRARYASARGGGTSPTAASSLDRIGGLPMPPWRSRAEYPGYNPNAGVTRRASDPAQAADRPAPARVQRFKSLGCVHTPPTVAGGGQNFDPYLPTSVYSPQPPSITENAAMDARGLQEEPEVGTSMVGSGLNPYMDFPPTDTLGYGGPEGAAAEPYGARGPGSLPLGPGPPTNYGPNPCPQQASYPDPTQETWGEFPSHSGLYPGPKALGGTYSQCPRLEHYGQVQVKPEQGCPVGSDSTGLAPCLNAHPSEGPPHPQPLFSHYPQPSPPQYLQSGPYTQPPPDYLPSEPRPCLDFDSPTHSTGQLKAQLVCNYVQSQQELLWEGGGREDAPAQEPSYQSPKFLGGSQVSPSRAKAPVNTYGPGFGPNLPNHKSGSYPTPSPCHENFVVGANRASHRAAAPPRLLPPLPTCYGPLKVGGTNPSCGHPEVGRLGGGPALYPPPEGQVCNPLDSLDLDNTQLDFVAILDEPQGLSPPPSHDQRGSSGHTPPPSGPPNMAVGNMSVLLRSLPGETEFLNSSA
As to the kind of experiment: Inhibition of human Gli1 expressed in mouse C3H10T1/2 cells assessed as inhibition of transcriptional activity after 24 hrs by luciferase reporter gene assay. The method in brief:
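C3H10T1/2 cells transiently transfected overnight with GliLuc-BS, pRL-TK Renilla control and human Gli1 (or mouse Gli2 for Gli2 lines), 250 ng/mL each for the Gli plasmids. Firefly/Renilla dual-luciferase ratio normalized to DMSO, triplicates. Dose–response IC50 from curve fitting.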
A general note: A reporter such as luciferase makes a cellular process visible.

For assay [2], the target named is T1, Zinc finger protein GLI1. As to the kind of experiment: Inhibition of human Gli1-mediated transcriptional activity in human Rh30 cells after 24 hrs by luciferase reporter gene assay. The procedure, abridged:
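Rh30 cells without Gli1 transfection, transfected overnight with GliLuc-BS (500 ng/mL) and pRL-CMV (2.5 ng/mL), then replated in 96-well plates. Compound given in RPMI-1640/10% FBS for 24 h at 37 °C. Firefly luminescence divided by Renilla and normalized to DMSO-treated cells (0% inhibition), triplicates.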

The term IC50 denotes the concentration that gives 50% inhibition. For the molecule `CCCN(C(=O)C(C)c1cccc(C(=O)c2ccccc2)c1)c1ccc2[nH]ccc2c1` (configuration not stated) [2-(3-Benzoylphenyl)-N-(1H-indol-5-yl)-N-propylpropanamide], the IC50 at Zinc finger protein GLI1 [1] came out at 1.6 µM.
With `CN(C)c1ccccc1CN1CCCN(Cc2ccccc2N(C)C)C1c1ccncc1` [2-((3-(2-(dimethylamino)benzyl)-2-(pyridin-4-yl)-tetrahydropyrimidin-1(2H)-yl)methyl)-N,N-dimethylbenzenamine], inhibition at Zinc finger protein GLI1 [2] was half-maximal at 40 µM (IC50).
